Experimental data from ChEMBL document CHEMBL4425163, “Structure elucidation of anti-methicillin resistant Staphylococcus aureus (MRSA) flavonoids from balsam poplar buds” (Bioorg Med Chem, 2016).
≈ marks a conversion by molar mass, not a printed value.

Columns and labels:
Staphylococcus aureus [1] = assay: Antibacterial activity against methicillin resistant Staphylococcus aureus clinical isolate 4 incubated for 7 to 14 days by microdilution resazurin assay
Staphylococcus aureus [2] = assay: Antibacterial activity against methicillin resistant Staphylococcus aureus clinical isolate 1 incubated […] by microdilution resazurin assay; type: functional; settings: Staphylococcus aureus, isolate 1; read-out: MIC
Staphylococcus aureus [3] = assay: Antibacterial activity against Staphylococcus aureus ATCC 25923 incubated […] by microdilution resazurin assay; type: functional; settings: Staphylococcus aureus, ATCC 25923; read-out: MIC
Staphylococcus aureus [4] = assay: Antibacterial activity against methicillin resistant Staphylococcus aureus clinical isolate 9 incubated […] by microdilution resazurin assay; type: functional; settings: Staphylococcus aureus, isolate 9; read-out: MIC
Staphylococcus aureus [5] = assay: Antibacterial activity against methicillin resistant Staphylococcus aureus clinical isolate 10 incubated […] by microdilution resazurin assay; type: functional; settings: Staphylococcus aureus, isolate 10; read-out: MIC
Staphylococcus aureus [6] = assay: Antibacterial activity against methicillin resistant Staphylococcus aureus clinical isolate 6 incubated […] by microdilution resazurin assay; type: functional; settings: Staphylococcus aureus, isolate 6; read-out: MIC
Staphylococcus aureus [7] = assay: Antibacterial activity against methicillin resistant Staphylococcus aureus clinical isolate 3 incubated for 7 to 14 days by microdilution resazurin assay
[8] = Cytotoxicity against human WS1 cells by resazurin reduction assay; type: cell-based; settings: Homo sapiens, WS1
In short: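 WS1 human fibroblast line; resazurin reduction test, slightly modified from an earlier method. Etoposide served as positive control.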

Staphylococcus aureus [9] = assay: Antibacterial activity against methicillin resistant Staphylococcus aureus clinical isolate 7 incubated […] by microdilution resazurin assay; type: functional; settings: Staphylococcus aureus, isolate 7; read-out: MIC
Staphylococcus aureus [10] = assay: Antibacterial activity against methicillin resistant Staphylococcus aureus clinical isolate 2 incubated […] by microdilution resazurin assay; type: functional; settings: Staphylococcus aureus, isolate 2; read-out: MIC
Staphylococcus aureus [11] = assay: Antibacterial activity against methicillin resistant Staphylococcus aureus clinical isolate 5 incubated […] by microdilution resazurin assay; type: functional; settings: Staphylococcus aureus, isolate 5; read-out: MIC
Staphylococcus aureus [12] = assay: Antibacterial activity against methicillin resistant Staphylococcus aureus clinical isolate 8 incubated […] by microdilution resazurin assay; type: functional; settings: Staphylococcus aureus, isolate 8; read-out: MIC

SMILES | MIC (Staphylococcus aureus [1]) [µM] | MIC (Staphylococcus aureus [2]) [µM] | MIC (Staphylococcus aureus [3]) [µM] | MIC (Staphylococcus aureus [4]) [µM] | MIC (Staphylococcus aureus [5]) [µM] | MIC (Staphylococcus aureus [6]) [µM] | MIC (Staphylococcus aureus [7]) [µM] | IC50 [8] [µM] | MIC (Staphylococcus aureus [9]) [µM] | MIC (Staphylococcus aureus [10]) [µM] | MIC (Staphylococcus aureus [11]) [µM] | MIC (Staphylococcus aureus [12]) [µM]
COc1ccc(CCC(=O)c2c(O)cc(O)c3c2O[C@H](c2ccc(O)cc2)CC3)cc1 | > 50 | > 50 | > 50 | > 50 | > 50 | > 50 | > 50 | > 10 | > 50 | > 50 | > 50 | > 50
O=C(CCc1ccccc1)c1c(O)cc(O)c(C/C=C/c2ccc(O)cc2)c1O | 6 (≈ 2.34 µg/mL) | 6 (≈ 2.34 µg/mL) | 6 (≈ 2.34 µg/mL) | 3 (≈ 1.17 µg/mL) | 6 (≈ 2.34 µg/mL) | 50 (≈ 19.5 µg/mL) | 6 (≈ 2.34 µg/mL) | > 10 | 6 (≈ 2.34 µg/mL) | 6 (≈ 2.34 µg/mL) | 3 (≈ 1.17 µg/mL) | 3 (≈ 1.17 µg/mL)
O=C(CCc1ccc(O)cc1)c1c(O)cc(O)c2c1O[C@@H](c1ccc(O)cc1)[C@H](C/C=C/c1ccc(O)cc1)C2 | 25 (≈ 13.5 µg/mL) | 25 (≈ 13.5 µg/mL) | 13 (≈ 7 µg/mL) | 13 (≈ 7 µg/mL) | 13 (≈ 7 µg/mL) | 13 (≈ 7 µg/mL) | 13 (≈ 7 µg/mL) | > 10 | 6 (≈ 3.23 µg/mL) | 13 (≈ 7 µg/mL) | 13 (≈ 7 µg/mL) | 13 (≈ 7 µg/mL)
COc1cc(O)c(C(=O)CCc2ccc(O)cc2)c2c1CCC(c1ccc(O)cc1)O2 (centres undefined) | > 50 | > 50 | > 50 | > 50 | > 50 | 50 (≈ 21 µg/mL) | > 50 | > 10 | 50 (≈ 21 µg/mL) | 50 (≈ 21 µg/mL) | > 50 | > 50
COc1ccc(CCC(=O)c2c(O)cc(O)c(C/C=C/c3ccc(O)cc3)c2O)cc1 | 13 (≈ 5.47 µg/mL) | 50 (≈ 21 µg/mL) | > 50 | 25 (≈ 10.5 µg/mL) | 25 (≈ 10.5 µg/mL) | 25 (≈ 10.5 µg/mL) | 13 (≈ 5.47 µg/mL) | > 10 | 25 (≈ 10.5 µg/mL) | 25 (≈ 10.5 µg/mL) | 13 (≈ 5.47 µg/mL) | 25 (≈ 10.5 µg/mL)
O=C(CCc1ccc(O)cc1)c1c(O)cc(O)c2c1O[C@H](c1ccc(O)cc1)[C@@H](C/C=C/c1ccc(O)cc1)C2 | 3 (≈ 1.62 µg/mL) | 3 (≈ 1.62 µg/mL) | 6 (≈ 3.23 µg/mL) | 3 (≈ 1.62 µg/mL) | 3 (≈ 1.62 µg/mL) | 3 (≈ 1.62 µg/mL) | 3 (≈ 1.62 µg/mL) | > 10 | 3 (≈ 1.62 µg/mL) | 3 (≈ 1.62 µg/mL) | 3 (≈ 1.62 µg/mL) | 3 (≈ 1.62 µg/mL)
COc1cc(O)c(C(=O)CCc2ccc(O)cc2)c(O)c1C/C=C/c1ccc(O)cc1 | 50 (≈ 21 µg/mL) | > 50 | > 50 | > 50 | 50 (≈ 21 µg/mL) | 50 (≈ 21 µg/mL) | 50 (≈ 21 µg/mL) | > 10 | 50 (≈ 21 µg/mL) | 50 (≈ 21 µg/mL) | 50 (≈ 21 µg/mL) | 50 (≈ 21 µg/mL)
COc1ccc(CCC(=O)c2c(O)cc(O)c3c2O[C@@H](c2ccc(O)cc2)CC3)cc1 | 25 (≈ 10.5 µg/mL) | 13 (≈ 5.47 µg/mL) | 25 (≈ 10.5 µg/mL) | 13 (≈ 5.47 µg/mL) | 25 (≈ 10.5 µg/mL) | 25 (≈ 10.5 µg/mL) | 13 (≈ 5.47 µg/mL) | > 10 | 13 (≈ 5.47 µg/mL) | 13 (≈ 5.47 µg/mL) | 13 (≈ 5.47 µg/mL) | 13 (≈ 5.47 µg/mL)
O=C(CCc1ccccc1)c1c(O)cc2c(c1O)C[C@@H](C/C=C/c1ccc(O)cc1)[C@H](c1ccc(O)cc1)O2 (racemic) | > 50 | > 50 | > 50 | > 50 | > 50 | > 50 | > 50 | > 10 | > 50 | > 50 | > 50 | > 50
COc1ccc(CCC(=O)c2c(O)cc(O)c(C(c3ccc(O)cc3)C(C/C=C/c3ccc(O)cc3)COC(=O)/C=C/c3ccccc3)c2O)cc1 (racemic) | > 50 | > 50 | 25 (≈ 17.5 µg/mL) | > 50 | > 50 | > 50 | > 50 | > 10 | > 50 | > 50 | > 50 | > 50
COc1ccc(CCC(=O)c2c(O)c3c(c4c2O[C@@H](c2ccc(O)cc2)[C@H](C/C=C/c2ccc(O)cc2)C4)O[C@@H](c2ccc(O)cc2)[C@H](O)C3)cc1 (racemic) | 50 (≈ 35 µg/mL) | 25 (≈ 17.5 µg/mL) | 50 (≈ 35 µg/mL) | 25 (≈ 17.5 µg/mL) | 25 (≈ 17.5 µg/mL) | 50 (≈ 35 µg/mL) | 25 (≈ 17.5 µg/mL) | > 10 | 25 (≈ 17.5 µg/mL) | 25 (≈ 17.5 µg/mL) | 13 (≈ 9.11 µg/mL) | 25 (≈ 17.5 µg/mL)
COc1ccc(CCC(=O)c2c(O)c3c(c4c2OC(c2ccc(O)cc2)C(C/C=C/c2ccc(O)cc2)C4)OC(c2ccc(O)cc2)C(C/C=C/c2ccc(O)cc2)C3)cc1 (racemic) | > 50 | > 50 | > 50 | > 50 | > 50 | > 50 | > 50 | > 10 | > 50 | > 50 | > 50 | > 50
